Compounds with a hit are over-represented: about 2.3% of the library has one in this group of screens.
STAT3 activator: STAT3 signaling activation | activation (% of control), % at 5.6 µM | hit rate 0.91% among 190,000 | AID 871 | U3A cells, IL-6 STAT3-luciferase reporter, luminescence; 100% = signal with IL-6 EC80 alone;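 active means activation above the screen-wide mean of compound activation plus 3 SD, cut at about 130% in these data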
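Material: human U3A cells carrying STAT3-luciferase construct. Measured by: reporter luminescence signal. Timing: compound 1 h, then IL-6 6 h at 37 °C.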
TRAIL sens C8: sensitizes caspase-8 expressing cells to TRAIL; NB7+C8 cells + TRAIL, ATPlite viability luminescence; inhibition (viability loss, TRAIL sensitization), % at 10 µM; hit rate 1% among 360,000; AID 624354;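 active means compounds causing at least 50% loss of cell viability in the single-dose screen, relative to plate controls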
STAT3 blocker: inhibitors of IL-6 induced STAT3 signaling; U3A cells, IL-6 STAT3-luciferase reporter, luminescence; host cell line lacks STAT1; inhibition, % at 5.5 µM; hit rate 0.89% among 190,000;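 active means inhibition above the mean inhibition across all screened compounds plus 3 SD, cut at about 44% in these data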
HSP90 refold inh: blocks HSP90-mediated luciferase refolding in reticulocyte lysate; inhibition, % at 5.6 µM; hit rate 0.91% among 290,000; Rabbit reticulocyte lysate, luciferase refolding luminescence, 3 h; AID 1789;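 active means inhibition above the screen-wide mean plus 3 SD, computed separately per campaign, cut at about 16% in these data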;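 further: inhibitors lower the luminescence because luciferase stays unfolded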
PPC-1+TRAIL kill: compounds killing PPC-1 cancer cells with TRAIL present (potentiator screen, no TRAIL-free arm); PPC-1 cells + TRAIL, ATPLite viability luminescence; cell killing (% activity), % at 4 µM or 5 µM; hit rate 0.41% among 220,000; AID 1443;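 active means cell killing above 50% in the first pass at 4 µM, then a duplicate retest at 5 µM averaging 50% or more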
STAT1 inh: inhibitors of IFN-gamma induced STAT1 signaling | NIH 3T3 STAT1-luciferase reporter, luminescence | inhibition, % at 5.5 µM | hit rate 0.35% among 200,000;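 active means inhibition above a set limit, the mean inhibition across all tested compounds plus 3 SD, cut at about 34% in these data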
HSP90 confirm: HSP90 inhibition, confirmation assay. rabbit reticulocyte lysate, luciferase refolding luminescence, 3 h. hit rate 64% among 2,300. shares compounds with HSP90 refold inh. inhibition, % at 5.9 µM; in the data active means inhibition above about 18%
luciferase ctr: blocks native firefly luciferase in HSP90 counter-screen; purified native firefly luciferase, luminescence; inhibition, % at 5.9 µM; hit rate 48% among 2,300; shares compounds with HSP90 refold inh;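 active means inhibition above the mean inhibition of all tested sample wells plus 3 SD, cut at about 10% in these data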
Target sequence (P08659 whole entry, looked up): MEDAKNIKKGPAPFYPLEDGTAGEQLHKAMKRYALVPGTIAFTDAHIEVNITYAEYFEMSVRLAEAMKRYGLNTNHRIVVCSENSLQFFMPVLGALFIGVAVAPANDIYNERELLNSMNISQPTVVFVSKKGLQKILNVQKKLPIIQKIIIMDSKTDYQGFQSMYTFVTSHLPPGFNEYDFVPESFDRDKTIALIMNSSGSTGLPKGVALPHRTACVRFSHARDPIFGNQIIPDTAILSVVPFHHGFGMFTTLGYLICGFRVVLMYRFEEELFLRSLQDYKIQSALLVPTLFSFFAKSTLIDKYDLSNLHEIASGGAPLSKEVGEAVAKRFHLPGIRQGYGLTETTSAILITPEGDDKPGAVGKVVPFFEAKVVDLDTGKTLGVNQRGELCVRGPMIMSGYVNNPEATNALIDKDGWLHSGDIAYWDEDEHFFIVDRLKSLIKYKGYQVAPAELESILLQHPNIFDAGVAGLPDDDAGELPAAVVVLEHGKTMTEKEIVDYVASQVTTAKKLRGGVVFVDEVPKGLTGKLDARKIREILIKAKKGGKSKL
Large screens that a line does not name were inactive (follow-up assays come after a bar, where shown).

Nc1cc(-c2cccc(Br)c2)nn1Cc1ccccc1	none
Cc1nc(-c2cccc(S(=O)(=O)N3CCC(C)CC3)c2)cs1	none
O=[N+]([O-])c1ccc(C2OCCO2)cc1CS(=O)(=O)c1ccccc1	none
O=C(N/N=C/C1CC=CCC1)c1ccc(O)cc1O (centres undefined)	none
CC(C)c1ccc(OCc2ccc(C(=O)N3CCCC3)o2)cc1	HSP90 refold inh 17 (no result: STAT3 activator, STAT3 blocker, PPC-1+TRAIL kill, STAT1 inh) | HSP90 confirm 24 | luciferase ctr inactive
COCCCNc1ccn2nc(-c3cccc(Cl)c3)cc2n1	none (no result: STAT3 activator, STAT3 blocker, HSP90 refold inh, PPC-1+TRAIL kill, STAT1 inh)
COc1cc(CNCc2ccccn2)ccc1OCc1ccc(Cl)cc1Cl	none
Cc1c(C(c2cccc([N+](=O)[O-])c2O)c2c(C)n(C)n(-c3ccccc3)c2=O)c(=O)n(-c2ccccc2)n1C	none
c1ccc(-c2cn3nc(-c4ccccc4)c(-c4ccccc4)nc3n2)cc1	none
Cc1cc2ncc(-c3cccs3)nc2cc1C	TRAIL sens C8 69, HSP90 refold inh 35 (no result: STAT3 activator, STAT3 blocker, PPC-1+TRAIL kill, STAT1 inh) | HSP90 confirm 61 | luciferase ctr 59
Cn1c2ccccc2c(=O)c2cc(C#CC3(O)CCCCC3)ccc21	TRAIL sens C8 92, HSP90 refold inh 72 (no result: STAT3 activator, STAT3 blocker, PPC-1+TRAIL kill, STAT1 inh) | HSP90 confirm 76 | luciferase ctr 71
Cc1cc(C(=O)CSc2nc(N)cc(=O)[nH]2)c(C)n1CC1CCCO1 (centres undefined)	none (no result: STAT3 activator, STAT3 blocker, HSP90 refold inh, PPC-1+TRAIL kill, STAT1 inh)
COc1ccc(-n2ncc3c(N4CCCCC4)ncnc32)cc1	TRAIL sens C8 89, STAT3 blocker 107, HSP90 refold inh 67, STAT1 inh 72 (no result: PPC-1+TRAIL kill) | HSP90 confirm 90 | luciferase ctr 86
O=C(O)c1ccc2ncsc2c1	none (no result: STAT3 activator, STAT3 blocker, STAT1 inh)
CCSc1oc(-c2ccco2)nc1S(=O)(=O)c1ccccc1	none
CC(=O)c1cccc(NC(=O)c2ccc3c(c2)CCN3S(=O)(=O)c2ccccc2)c1	HSP90 refold inh 20 (no result: STAT3 activator, STAT3 blocker, PPC-1+TRAIL kill, STAT1 inh) | HSP90 confirm inactive | luciferase ctr inactive
O=C(CSc1nc2ccccc2[nH]1)NCCc1ccc(Cl)cc1	HSP90 refold inh 25 | HSP90 confirm inactive | luciferase ctr inactive
CC(=O)c1c(C)[nH]c(C(=O)OCc2ccc([N+](=O)[O-])cc2)c1C	none (no result: STAT3 activator, STAT3 blocker, PPC-1+TRAIL kill, STAT1 inh)
CN1Cc2sc(NC(=S)NC(=O)c3ccccc3)c(C#N)c2CC1(C)C	HSP90 refold inh 17 (no result: STAT3 activator, TRAIL sens C8, STAT3 blocker, STAT1 inh) | HSP90 confirm 31 | luciferase ctr 15
Brc1ccc(C2Nc3cccc4cccc(c34)N2)o1	HSP90 refold inh 19 | HSP90 confirm inactive | luciferase ctr inactive
O=C(O)c1ccc(/C=C/C(=O)c2ccc3c(c2)OCCCO3)cc1	HSP90 refold inh 51 (no result: STAT3 activator, STAT3 blocker, PPC-1+TRAIL kill, STAT1 inh) | HSP90 confirm 65 | luciferase ctr inactive
CCc1ccc(S(=O)(=O)/N=C2\C=C(Nc3ccc(O)cc3)C(=O)c3ccccc32)cc1	TRAIL sens C8 97, HSP90 refold inh 31 (no result: STAT3 activator, STAT3 blocker, PPC-1+TRAIL kill, STAT1 inh) | HSP90 confirm 72 | luciferase ctr inactive
O=C(CCC(=O)Nc1ccc(Oc2ccccc2)cc1)NCCO	none
Cc1cc(NC(=O)c2coc(=O)c(Br)c2)ccc1C(C)C	HSP90 refold inh 61 (no result: STAT3 activator, STAT3 blocker, STAT1 inh) | HSP90 confirm 81 | luciferase ctr inactive
O=C(c1ccc([N+](=O)[O-])cc1)N1CCN(C(=O)c2ccco2)CC1	HSP90 refold inh 21 | HSP90 confirm inactive | luciferase ctr inactive
O=C(Nc1ccc2ccccc2c1)c1ccccc1O	TRAIL sens C8 72, HSP90 refold inh 39 (no result: STAT3 activator, STAT3 blocker, PPC-1+TRAIL kill, STAT1 inh) | HSP90 confirm 54 | luciferase ctr 46
COc1cc(C)ccc1OCCCOc1ccccc1Br	none
COCCn1c(SCC(=O)Nc2ccc(C)cc2C)nc2c(oc3ccccc32)c1=O	none
Cc1ccc(-c2ccc(/C=N/NC(=O)c3ccccc3O)o2)cc1	HSP90 refold inh 22 (no result: STAT3 activator, TRAIL sens C8, STAT3 blocker, STAT1 inh) | HSP90 confirm inactive | luciferase ctr inactive
O=C(O)c1cc(=O)c2ccccc2[nH]1	none (no result: STAT3 activator, STAT3 blocker, HSP90 refold inh, PPC-1+TRAIL kill, STAT1 inh)
COC(=O)c1ccc(-c2nc(CN3CCCN(C(=O)c4ccco4)CC3)c(C)o2)cc1	HSP90 refold inh 25 (no result: STAT3 activator, STAT3 blocker, PPC-1+TRAIL kill, STAT1 inh) | HSP90 confirm inactive | luciferase ctr inactive
CCC(C)c1ccc(OCc2ccc(C(=O)O)o2)cc1 (centres undefined)	HSP90 refold inh 94 (no result: STAT3 activator, STAT3 blocker, PPC-1+TRAIL kill, STAT1 inh) | HSP90 confirm 92 | luciferase ctr 82
COCCNC(=S)NNc1cccc(C(=O)O)c1	HSP90 refold inh 18 | HSP90 confirm inactive | luciferase ctr inactive
CCOC(=O)/C(=N\Nc1ncnc2ccccc12)c1ccc(OC)cc1	HSP90 refold inh 18 (no result: STAT3 activator, STAT3 blocker, PPC-1+TRAIL kill, STAT1 inh) | HSP90 confirm 23 | luciferase ctr inactive
O=C(/C=C\Nc1ccccn1)c1ccc(Cl)cc1	TRAIL sens C8 82, STAT3 blocker 100, HSP90 refold inh 39, PPC-1+TRAIL kill 71, STAT1 inh 56 | HSP90 confirm 80 | luciferase ctr 73
Cc1ccc(C2/C(=C(/O)c3cnn(-c4ccccc4)c3C)C(=O)C(=O)N2CCN2CCOCC2)o1 (centres undefined)	HSP90 refold inh 21 | HSP90 confirm inactive | luciferase ctr inactive
CCOC(=O)c1cc(-c2ccc(OC)cc2)nn1-c1ccc(C(=O)O)cc1	none
Cc1ccc(OCc2ccc(C(=O)O)o2)cc1C	HSP90 refold inh 70 (no result: STAT3 activator, STAT3 blocker, PPC-1+TRAIL kill, STAT1 inh) | HSP90 confirm 71 | luciferase ctr inactive
COc1ccc(-c2cc(C(=O)Nc3sc4c(c3C#N)CCCC4)c3ccccc3n2)cc1OC	none
COCCCN=Cc1c(C)[nH]n(-c2ccc(Br)c(C)c2)c1=O	HSP90 refold inh 18 | HSP90 confirm 42 | luciferase ctr 38
O=C(CN(CCc1ccccc1)S(=O)(=O)c1ccc(Cl)cc1)N/N=C/c1ccccc1C(=O)O	none
CN1C(=O)NC(NC(=O)c2ccco2)(C(F)(F)F)C1=O (centres undefined)	none
Cn1c(=O)oc2cc(S(=O)(=O)N3CCCc4ccccc43)ccc21	none
CC1OC1c1ccc(-c2ccc(C3OC3C)cc2)cc1 (centres undefined)	none (no result: STAT3 activator, STAT3 blocker, HSP90 refold inh, PPC-1+TRAIL kill, STAT1 inh)
O=C(Nc1ccccc1-c1nc2ccccc2s1)c1ccco1	none
NC(=O)COC(=O)c1cc(S(=O)(=O)N2CCOCC2)ccc1N1CCCCC1	none
COc1ccc(C(=O)/C=C/c2ccc(OC)c(COc3ccc(F)cc3)c2)cc1	HSP90 refold inh 24 | HSP90 confirm 21 | luciferase ctr inactive
O=C(O)c1ccc(N/N=C2/CCCc3ccccc32)cc1	HSP90 refold inh 18 (no result: STAT3 activator, STAT3 blocker, STAT1 inh) | HSP90 confirm inactive | luciferase ctr inactive
Brc1cccc(C2Nc3cccc4cccc(c34)N2)c1	none (no result: STAT3 activator, STAT3 blocker, PPC-1+TRAIL kill, STAT1 inh)

Screens: PubChem BioAssay, several laboratories
